Test results reported in ChEMBL document CHEMBL1138242, “Synthesis, crystal structure, and activity of pyrazole-based inhibitors of p38 kinase” (J Med Chem, 2007).
Activity calls are given as the source filed them. The rule behind the calls is not given here.

What was measured:
Rattus norvegicus [1] = assay: Inhibition of LPS-induced TNF production in rat pretreated at 20 mg/kg, po after […] by ELISA; format: functional
Rattus norvegicus [2] = assay: Inhibition of LPS-induced TNF production in rat pretreated at 5 mg/kg, po after […] by ELISA; format: functional
Mus musculus [3] = assay: Decrease of arthritis incidence in collagen-induced DBA/1 mouse at 30 mg/kg, po bid; format: functional, organism-based; set-up: dose 30 mg/kg
How it was run: (§1)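 Male DBA/1 mice; arthritis induced by subcutaneous type II chick collagen in Freund's adjuvant on days 1 and 21. Test agent given by oral gavage twice daily in Methocel/Tween, days 21-56. Weekly ip anti-TNF antibody served as comparator. Animals scored for signs of arthritis, with incidence compared with vehicle by logistic regression (p < 0.05); 8-10 mice per group.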

Mus musculus [4] = assay: Decrease of arthritis incidence in collagen-induced DBA/1 mouse at 15 mg/kg, po bid; format: functional, organism-based; set-up: dose 15 mg/kg; how it was run: as §1
MAP kinase p38 = MAP kinase p38 (Homo sapiens, UniProt O15264+Q15759+Q16539+P53778); assay: Inhibition of p38 MAPK activity assessed as EGFR phosphorylation; format: protein assay

Clc1ccc(-c2n[nH]c(N3CCCC4CCCCC43)c2-c2ccncc2)cc1 (stereo not drawn)
inhibition in vivo at 20 mg/kg (Rattus norvegicus [1]): 33%

Clc1ccc(-c2n[nH]c(N3CCc4ccccc4C3)c2-c2ccncc2)cc1
inhibition in vivo at 20 mg/kg (Rattus norvegicus [1]): 12%

CC1CCN(c2[nH]nc(-c3ccc(Cl)cc3)c2-c2ccncc2)CC1
inhibition in vivo at 20 mg/kg (Rattus norvegicus [1]): 16%

CN1CCN(c2[nH]nc(-c3ccc(Cl)cc3)c2-c2ccncc2)CC1
inhibition in vivo at 5 mg/kg (Rattus norvegicus [2]): 98% | inhibition in vivo at 20 mg/kg (Rattus norvegicus [1]): 95% | Activity (Mus musculus [3]): Active | Activity (Mus musculus [4]): Active

CC1CC(C)CN(c2[nH]nc(-c3ccc(Cl)cc3)c2-c2ccncc2)C1 (stereo not drawn)
inhibition in vivo at 20 mg/kg (Rattus norvegicus [1]): 53%

OC1CCN(c2[nH]nc(-c3ccc(Cl)cc3)c2-c2ccncc2)CC1
inhibition in vivo at 5 mg/kg (Rattus norvegicus [2]): 52% | inhibition in vivo at 20 mg/kg (Rattus norvegicus [1]): 91%

CC1CN(c2[nH]nc(-c3ccc(Cl)cc3)c2-c2ccncc2)CC(C)N1 (stereo not drawn)
inhibition in vivo at 5 mg/kg (Rattus norvegicus [2]): 93% | inhibition in vivo at 20 mg/kg (Rattus norvegicus [1]): 96%

Clc1ccc(-c2n[nH]c(N3CCC4CCCCC4C3)c2-c2ccncc2)cc1 (stereo not drawn)
inhibition in vivo at 20 mg/kg (Rattus norvegicus [1]): 11%

OC1CCCN(c2[nH]nc(-c3ccc(Cl)cc3)c2-c2ccncc2)C1 (stereo not drawn)
inhibition in vivo at 20 mg/kg (Rattus norvegicus [1]): 75%

CC1CN(c2[nH]nc(-c3ccc(Cl)cc3)c2-c2ccncc2)CCN1 (stereo not drawn)
inhibition in vivo at 5 mg/kg (Rattus norvegicus [2]): 84% | inhibition in vivo at 20 mg/kg (Rattus norvegicus [1]): 95% | IC50 (MAP kinase p38): 16 nM

Clc1ccc(-c2n[nH]c(N3CCN4CCC[C@H]4C3)c2-c2ccncc2)cc1
inhibition in vivo at 20 mg/kg (Rattus norvegicus [1]): 89%
